KCNQ1 act = potentiators or activators of KCNQ1 channel, primary screen, cell-based, thallium flux, high-throughput | CHO-K1 KCNQ1, thallium flux FluxOR fluorescence; active compounds read high | AID 2648, 2010 | actives 0.35% (n = 310,000) | Potassium voltage-gated channel subfamily KQT member 1 (Homo sapiens), P51787 | B-score at 10 µM;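 active = fluorescence ratio B-score, a plate-corrected score, at least three library SD, with initial intensity B-score within 5 SD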
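Test system: CHO-K1 cells stably expressing KCNQ1 / Medium: assay buffer / Also added: depolarizing K+/Tl+ stimulus, K2SO4 and Tl2SO4 each 12.5 mM in 5x stock / Incubation: 90 min dye loading and 20 min compound exposure, both at room temperature / Signal: thallium influx via FluxOR fluorescence, kinetic imaging / Evaluation: B score of baseline-normalized fluorescence ratio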
Kir21 inh = inhibitors of mouse Kir2.1 inward-rectifier potassium channel; HEK293-Kir2.1, FluxOR thallium flux fluorescence; active compounds read low; actives 0.85% (n = 310,000); B-score at 10 µM;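 active = fluorescence ratio B-score at or below minus 3 SD of library scores, with starting-brightness B-score within 2 SD, cut at about -4.2 in these data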;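 note: channel flux triggered by added potassium and thallium sulfate stimulus; B-score of peak minus minimum fluorescence over baseline after thallium stimulus; more negative B-score means stronger Kir2.1 block with less thallium influx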
KCNQ1 block = inhibitors of human KCNQ1 channel, primary screen, cell-based, thallium flux, high-throughput; Potassium voltage-gated channel subfamily KQT member 1 (Homo sapiens), P51787; CHO-K1 KCNQ1, FluxOR thallium flux fluorescence; active compounds read high; B-score at 10 µM; actives 1.3% (n = 310,000); AID 2642, 2010;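 active = compounds whose thallium flux B-score, printed positive for inhibition, exceeds three library SD while starting fluorescence stays within three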;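 note: channel opened by potassium depolarization with thallium stimulus after 20 min compound exposure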
KCNK3 inh = human KCNK3 channel inhibitors, primary screen, CHO cells, FluxOR thallium flux, B-score | Potassium channel subfamily K member 3 (Homo sapiens), O14649 | FluxOR fluorescence; active compounds read low | B-score at 10 µM | actives 0.84% (n = 340,000) | AID 602410, 2012;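 active = B-score under library mean minus 4 SD, starting fluorescence ratio at most library mean plus 5 SD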;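 note: more negative B-score means stronger inhibition of thallium flux through KCNK3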
KCNK9 inh = KCNK9 potassium channel inhibitors, primary screen, HEK293 cells, thallium flux. Potassium channel subfamily K member 9 (Homo sapiens), Q9NPC2. FluxOR thallium flux fluorescence; active compounds read low. B-score at 10 µM. actives 1.2% (n = 310,000);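 active = ratio B-score over 3 SD below the library mean, with starting fluorescence within 5 SD of its mean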;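 note: negative B-score means less thallium flux so channel inhibition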
Target sequence (Q9NPC2 whole entry, looked up): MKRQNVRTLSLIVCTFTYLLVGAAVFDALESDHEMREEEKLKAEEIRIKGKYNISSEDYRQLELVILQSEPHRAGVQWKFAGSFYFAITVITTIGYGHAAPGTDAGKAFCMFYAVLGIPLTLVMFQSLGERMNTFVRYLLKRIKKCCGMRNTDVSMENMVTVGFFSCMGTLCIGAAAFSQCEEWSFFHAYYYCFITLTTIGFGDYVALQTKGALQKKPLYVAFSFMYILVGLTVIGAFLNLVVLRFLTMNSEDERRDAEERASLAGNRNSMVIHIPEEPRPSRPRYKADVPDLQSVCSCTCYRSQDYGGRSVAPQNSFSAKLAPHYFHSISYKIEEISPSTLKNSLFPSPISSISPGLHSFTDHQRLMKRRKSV
hERG protect = hERG rescue from dofetilide block, primary screen, cell-based, CHO-hERG, FluxOR thallium flux, dofetilide IC70. Voltage-gated inwardly rectifying potassium channel KCNH2 (Homo sapiens), Q12809. dofetilide IC70 present. activation (rescue from dofetilide block), less the hit threshold, % at 10 µM. actives 0.51% (n = 310,000);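 active = activation above the mean of controls blocked by dofetilide plus 5 SD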;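 note: thallium influx through hERG after potassium depolarization seen as dye fluorescence rise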
Numbers stand for hits. Hits are enriched below; roughly 3.7% of the tested compounds scored in any of these assays.

For Cc1ccccc1NC(=O)COC(=O)c1c(-c2ccccc2)noc1C the results were KCNK3 inh inactive.
For O=C(c1cccc(C(F)(F)F)c1)C1CCCN(Cc2ccc(OCCO)cc2)C1 (stereo unspecified) the results were KCNQ1 act inactive, Kir21 inh inactive, KCNQ1 block inactive, KCNK3 inh inactive, KCNK9 inh inactive and hERG protect inactive.
`CCN(CC)P(=O)(Nc1ccc(C)cc1Br)c1ccc(N(C)C)cc1NC(=O)c1ccco1` (stereo unspecified) gave KCNQ1 act inactive, Kir21 inh inactive, KCNQ1 block 7, KCNK3 inh inactive, KCNK9 inh inactive and hERG protect inactive.
For Brc1ccccc1-c1nc2c3ccccc3ncn2n1 the results were KCNK3 inh -9.4.
Screening O=C(NCC1OCCc2ccccc21)c1cc(COc2ccc(F)cc2Cl)on1 (stereo unspecified) returned KCNQ1 act inactive, Kir21 inh inactive, KCNQ1 block inactive, KCNK3 inh inactive, KCNK9 inh inactive and hERG protect inactive.
`O=C1c2ccccc2NC(c2ccc(Br)s2)N1O` (stereo unspecified) gave KCNQ1 act 22, Kir21 inh inactive, KCNQ1 block inactive, KCNK3 inh inactive, KCNK9 inh inactive and hERG protect 21.
`Cc1noc(C)c1COc1ccccc1C(=O)NCCOc1ccccc1F` gave KCNK3 inh inactive.
For Cc1nc2c3cc(F)ccc3n(Cc3ccccc3F)c2s1 the results were KCNQ1 act inactive, Kir21 inh inactive, KCNQ1 block inactive, KCNK3 inh inactive, KCNK9 inh -8.04 and hERG protect inactive.
Screening O=S(=O)(c1ccc(Cl)cc1)c1snnc1-c1ccccc1 returned KCNQ1 act inactive, Kir21 inh -10, KCNQ1 block inactive, KCNK3 inh inactive, KCNK9 inh inactive and hERG protect inactive.
`CCc1nc(N2CCCC(C)C2)c2oc3ccccc3c2n1` (stereo unspecified) gave KCNQ1 act inactive, Kir21 inh inactive, KCNQ1 block inactive, KCNK3 inh inactive, KCNK9 inh -7.4 and hERG protect inactive.
`Cc1c(C(=O)Nc2ccc(Cl)cc2)c2ccccn2c1C(=O)c1ccc(F)cc1` gave KCNQ1 act inactive, Kir21 inh inactive, KCNQ1 block inactive, KCNK3 inh inactive, KCNK9 inh inactive and hERG protect inactive.
Screening O=C(OCc1cc(Cl)cc2c1OCOC2)c1cccnc1Cl returned KCNK3 inh inactive.
`Cc1[nH]c2ccccc2c1C1=CC(=O)C=CC1=O` gave KCNK3 inh -9.21.
Screening COc1ccc(-c2nc(C(=O)NCC3CCCO3)cc3c2[nH]c2ccccc23)cc1 (stereo unspecified) returned KCNQ1 act inactive, Kir21 inh inactive, KCNQ1 block inactive, KCNK3 inh inactive, KCNK9 inh inactive and hERG protect inactive.
CCOC(=O)c1c(C)[nH]c(C(=O)COc2ccc3ccc(=O)oc3c2)c1C was read as KCNK3 inh inactive.
For Cc1ccccc1/C=C/C(=O)c1ccc([N+](=O)[O-])o1 the results were KCNQ1 act inactive, Kir21 inh inactive, KCNQ1 block 7, KCNK9 inh inactive and hERG protect inactive.
